The values that follow come from ChEMBL document CHEMBL4177578, “Synthesis, pharmacological activities and molecular docking studies of pyrazolyltriazoles as anti-bacterial and anti-inflammatory agents” (Bioorg Med Chem, 2017).

What all share (assay type): functional
The subject of experiment [1] is Salmonella paratyphi. In words: Antimicrobial activity against Salmonella paratyphi incubated for 12 to 16 hrs by tube dilution method. The gist of the method: (§1)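 Broth tube dilution, two-fold serial dilutions from 500 to 1.9 µg/mL plus a drug-free control tube. Each tube inoculated with 1 mL culture at OD 0.2 (~McFarland standard), 37 °C for 12-16 h. Turbidity compared with the control tube. MIC is the lowest concentration giving complete growth inhibition.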

For experiment [2], the system named is Salmonella paratyphi. In words: Antimicrobial activity against Salmonella paratyphi at 1 mg/ml incubated for 20 to 30 mins followed by incubation for 24 hrs at 37 degC by agar plate method. To be noted: for diameter of the inhibition zone (DIZ): Salmonella enterica subsp. enterica serovar Paratyphi A. The procedure, abridged:
(§2)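 Agar well diffusion on nutrient agar. Plates swabbed with 60 µL inoculum, 8 mm wells loaded with 100 µL sample at 1.0 mg/mL, streptomycin standard and control in separate wells. Plates held 20–30 min at 4 °C for diffusion, then 24 h at 37 °C. Zone diameter read in mm; triplicate.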

Experiment [3] has as its system Salmonella typhi. Put plainly: Antimicrobial activity against Salmonella typhi incubated for 12 to 16 hrs followed by plating in nutrient agar by tube dilution method. The procedure, abridged: (§3)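 After 12-16 h at 37 °C in tube dilution (500 to 1.9 µg/mL; 1 mL inoculum at OD 0.2), the culture from each tube was plated on nutrient agar. MBC is the concentration at which cells are completely killed.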

A short description of experiment [4]: Anti-inflammatory activity at 50 ug/ml using bovine serum albumin and egg albumin proteins incubated at 37 degC for 20 mins and then heated to 95 degC for 20 mins by UV-visible Spectrophotometry based protein denaturation method. The gist of the method: (§4)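 Albumin (bovine serum or egg) at 1% in 50 mM sodium phosphate buffer pH 6.4. Mixture is 0.1 ml test sample (1 mg/ml) plus 0.2 ml albumin, made to 5 ml with buffer. Held 37 °C for 20 min, then 95 °C for 20 min. Cooled to room temperature, turbidity read at 660 nm. % inhibition = (Abs control − Abs sample)/Abs control × 100. Triplicate, averaged.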

The next experiment relates to Staphylococcus aureus. Put plainly: Antimicrobial activity against Staphylococcus aureus at 1 mg/ml incubated for 20 to 30 mins followed by incubation for 24 hrs at 37 degC by agar plate method. The procedure, abridged: (§5)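 Agar well diffusion on nutrient agar. Plates swabbed with 60 µL inoculum; 8 mm wells loaded with 100 µL of compound at 1.0 mg/mL. Held 20–30 min at 4 °C for diffusion, then 24 h at 37 °C. Inhibition zone diameter read in mm. Triplicate.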

The nature of experiment [5]: Anti-inflammatory activity using bovine serum albumin and egg albumin proteins incubated at 37 degC for 20 mins and then heated to 95 degC for 20 mins by UV-visible Spectrophotometry based protein denaturation method. The gist of the method:
as §4

The subject of experiment [6] is Micrococcus luteus. In words: Antimicrobial activity against Micrococcus luteus incubated for 12 to 16 hrs by tube dilution method. The procedure, abridged: (§6)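 Tube dilution, serial from 500 to 1.9 µg/mL, plus drug-free control tube. Each tube inoculated with 1 mL culture at OD 0.2, incubated 37 °C for 12–16 h. MIC is the lowest concentration with no growth by turbidity. MBC is found by plating each tube on nutrient agar: the lowest concentration at which all cells are killed.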

Experiment [7] relates to Micrococcus luteus. In words: Antimicrobial activity against Micrococcus luteus incubated for 12 to 16 hrs followed by plating in nutrient agar by tube dilution method. The gist of the method: as §6
Experiment [8] deals with Salmonella typhi. In words: Antimicrobial activity against Salmonella typhi incubated for 12 to 16 hrs by tube dilution method. The procedure, abridged:
as §1

Experiment [9] is described as follows: Anti-inflammatory activity at 100 ug/ml using bovine serum albumin and egg albumin proteins incubated at 37 degC for 20 mins and then heated to 95 degC for 20 mins by UV-visible Spectrophotometry based protein denaturation method. The gist of the method: as §4
Experiment [10] relates to Salmonella paratyphi. Put plainly: Antimicrobial activity against Salmonella paratyphi incubated for 12 to 16 hrs followed by plating in nutrient agar by tube dilution method. The gist of the method: as §3
Experiment [11] deals with Micrococcus luteus. In words: Antimicrobial activity against Micrococcus luteus at 1 mg/ml incubated for 20 to 30 mins followed by incubation for 24 hrs at 37 degC by agar plate method. The procedure, abridged:
as §5

The test system of experiment [12] is Salmonella typhi. In words: Antimicrobial activity against Salmonella typhi at 1 mg/ml incubated for 20 to 30 mins followed by incubation for 24 hrs at 37 degC by agar plate method. To be noted: for diameter of the inhibition zone (DIZ): Salmonella enterica subsp. enterica serovar Typhi. The gist of the method:
as §2

Setting [13] is: Salmonella enterica subsp. enterica serovar Paratyphi A.
[14] abbreviates: Salmonella enterica subsp. enterica serovar Typhi.
The mark [15] stands for this setting: Salmonella enterica, read-out: DIZ.

Values after ≈ are worked out from the molar mass of the structure shown. Active and inactive are the calls of the source.

In general, MIC refers to the least concentration at which growth counts as inhibited. A word on the MBC: it is the smallest concentration meeting the test's criterion for killing. Usually inhibition stands for how much of the control response was suppressed. One may read the IC50 as the concentration that gives 50% inhibition. Lower therefore signals greater potency. As to `COC(=O)c1nnn(Cc2cn(-c3ccccc3)nc2-c2ccc(OC)cc2)c1C(=O)OC`, the MIC entry in the experiment with Salmonella paratyphi [1] (setting [13]), with Micrococcus luteus [6] and in the experiment on Salmonella typhi [8] (setting [14]) was “inactive” throughout. The “diameter of the inhibition zone (DIZ)” value in the experiment with Salmonella paratyphi [2], in the experiment on Staphylococcus aureus, in the experiment on Micrococcus luteus [11] and with Salmonella typhi [12] was “inactive” in each case. Besides, the MBC result in the experiment with Salmonella typhi [3] (setting [14]), with Micrococcus luteus [7] and in the experiment with Salmonella paratyphi [10] (setting [13]) was “inactive” each time. The inhibition entry in [4] and in experiment [9] was “inactive” each time. Also, the IC50 result in experiment [5] was “Not Active”.

Consider `CN[C@@H]1[C@H](O[C@H]2[C@H](O[C@H]3[C@H](O)[C@@H](O)[C@H](N=C(N)N)[C@@H](O)[C@@H]3N=C(N)N)O[C@@H](C)[C@]2(O)C=O)O[C@@H](CO)[C@H](O)[C@H]1O` [STREPTOMYCIN], for which the MIC against Salmonella paratyphi [1] (Salmonella enterica), against Micrococcus luteus [6] and in the experiment with Salmonella typhi [8] (Salmonella enterica) was 6.25 µg/mL (≈ 10.7 µM) each time. Besides, the zone of inhibition at 1000 µg/mL with Salmonella paratyphi [2] (setting [15]) came to 30 mm; with Staphylococcus aureus (read-out: DIZ), 20.3 mm; in the experiment with Micrococcus luteus [11] (read-out: DIZ) it was 22.5 mm; with Salmonella typhi [12] (setting [15]), 27 mm. Further, the MBC in the experiment on Salmonella typhi [3] (Salmonella enterica), in the experiment on Micrococcus luteus [7] and with Salmonella paratyphi [10] (Salmonella enterica) was 6.25 µg/mL (≈ 10.7 µM) in each case.

Turning to `COC(=O)c1nnn(Cc2cn(-c3ccccc3)nc2-c2ccc(C)cc2)c1C(=O)OC`, the MIC entry with Salmonella paratyphi [1] (setting [13]), with Micrococcus luteus [6] and in the experiment on Salmonella typhi [8] (setting [14]) was “inactive” throughout. Also, the “diameter of the inhibition zone (DIZ)” value in the experiment with Salmonella paratyphi [2], in the experiment on Staphylococcus aureus, in the experiment on Micrococcus luteus [11] and with Salmonella typhi [12] was “inactive” throughout. The MBC entry with Salmonella typhi [3] (setting [14]), in the experiment on Micrococcus luteus [7] and with Salmonella paratyphi [10] (setting [13]) was “inactive” each time. Besides, the inhibition result in [4] and in experiment [9] was “inactive” throughout. The IC50 result in experiment [5] is reported as “Not Active”.

With `Cc1ccc(-c2cn(Cc3cn(-c4ccccc4)nc3-c3ccccc3)nn2)cc1`, the MIC result in the experiment on Salmonella paratyphi [1] (setting [13]), in the experiment on Micrococcus luteus [6] and in the experiment on Salmonella typhi [8] (setting [14]) was “inactive” each time. Besides, the “diameter of the inhibition zone (DIZ)” value in the experiment on Salmonella paratyphi [2], with Staphylococcus aureus, in the experiment with Micrococcus luteus [11] and with Salmonella typhi [12] was “inactive” throughout. Moreover, the MBC entry with Salmonella typhi [3] (setting [14]), with Micrococcus luteus [7] and in the experiment with Salmonella paratyphi [10] (setting [13]) was “inactive” throughout. In addition, the inhibition entry in experiment [4] and in experiment [9] was “inactive” throughout. Also, the IC50 entry in [5] was “Not Active”.

Regarding `c1ccc(-c2cn(Cc3cn(-c4ccccc4)nc3-c3ccccc3)nn2)cc1`, the MIC result in the experiment with Salmonella paratyphi [1] (setting [13]), with Micrococcus luteus [6] and in the experiment with Salmonella typhi [8] (setting [14]) was “inactive” each time. Moreover, the “diameter of the inhibition zone (DIZ)” value in the experiment on Salmonella paratyphi [2], in the experiment with Staphylococcus aureus, in the experiment with Micrococcus luteus [11] and in the experiment on Salmonella typhi [12] was “inactive” each time. In addition, the MBC entry in the experiment with Salmonella typhi [3] (setting [14]), in the experiment with Micrococcus luteus [7] and in the experiment on Salmonella paratyphi [10] (setting [13]) was “inactive” throughout. The inhibition entry in [4] and in [9] was “inactive” throughout. In experiment [5], the IC50 entry was “Not Active”.

As for `FC(F)(F)c1ccccc1-c1cn(Cc2cn(-c3ccccc3)nc2-c2ccccc2)nn1`, the MIC result in the experiment with Salmonella paratyphi [1] (setting [13]), in the experiment with Micrococcus luteus [6] and in the experiment with Salmonella typhi [8] (setting [14]) was “inactive” in each case. Further, the “diameter of the inhibition zone (DIZ)” value in the experiment on Salmonella paratyphi [2], in the experiment on Staphylococcus aureus, in the experiment on Micrococcus luteus [11] and in the experiment on Salmonella typhi [12] was “inactive” throughout. The MBC entry with Salmonella typhi [3] (setting [14]), in the experiment with Micrococcus luteus [7] and with Salmonella paratyphi [10] (setting [13]) was “inactive” throughout. In addition, the inhibition entry in experiment [4] and in experiment [9] was “inactive” each time. For the same compound, the IC50 entry in experiment [5] is recorded as “Not Active”.

On to `CN(C)c1ccc(-c2cn(Cc3cn(-c4ccccc4)nc3-c3ccccc3)nn2)cc1`, for which the MIC result with Salmonella paratyphi [1] (setting [13]), with Micrococcus luteus [6] and in the experiment on Salmonella typhi [8] (setting [14]) was “inactive” in each case. The “diameter of the inhibition zone (DIZ)” value with Salmonella paratyphi [2], in the experiment with Staphylococcus aureus, in the experiment with Micrococcus luteus [11] and with Salmonella typhi [12] was “inactive” throughout. The MBC result in the experiment with Salmonella typhi [3] (setting [14]), in the experiment with Micrococcus luteus [7] and with Salmonella paratyphi [10] (setting [13]) was “inactive” throughout. Also, the inhibition result in experiment [4] and in experiment [9] was “inactive” in each case. For the same compound, in [5], the IC50 entry is listed as “Not Active”.

Turning to `[N-]=[N+]=NCc1cn(-c2ccccc2)nc1-c1ccc(Cl)cc1`, the MIC result in the experiment on Salmonella paratyphi [1] (setting [13]), with Micrococcus luteus [6] and with Salmonella typhi [8] (setting [14]) was “inactive” in each case. Besides, the “diameter of the inhibition zone (DIZ)” value with Salmonella paratyphi [2], in the experiment with Staphylococcus aureus, with Micrococcus luteus [11] and with Salmonella typhi [12] was “inactive” throughout. Also, the MBC result with Salmonella typhi [3] (setting [14]), in the experiment on Micrococcus luteus [7] and in the experiment with Salmonella paratyphi [10] (setting [13]) was “inactive” in each case. Also, the inhibition entry in experiment [4] and in experiment [9] was “inactive” throughout. Moreover, the IC50 result in [5] is “Not Active”.

Consider `CCOC(=O)c1nnn(Cc2cn(-c3ccccc3)nc2-c2ccccc2)c1C(=O)OCC`, for which the MIC result in the experiment on Salmonella paratyphi [1] (setting [13]), with Micrococcus luteus [6] and in the experiment on Salmonella typhi [8] (setting [14]) was “inactive” each time. Also, the “diameter of the inhibition zone (DIZ)” value with Salmonella paratyphi [2], in the experiment with Staphylococcus aureus, in the experiment with Micrococcus luteus [11] and in the experiment on Salmonella typhi [12] was “inactive” in each case. Further, the MBC result in the experiment with Salmonella typhi [3] (setting [14]), in the experiment with Micrococcus luteus [7] and in the experiment on Salmonella paratyphi [10] (setting [13]) was “inactive” throughout. In addition, the inhibition entry in [4] and in experiment [9] was “inactive” each time. Further, in experiment [5], the IC50 result was “Not Active”.

As for `Cc1ccc(-n2cc(Cn3cc(-c4ccccc4)nn3)c(-c3ccccc3)n2)cc1`, the MIC entry in the experiment on Salmonella paratyphi [1] (setting [13]), with Micrococcus luteus [6] and in the experiment on Salmonella typhi [8] (setting [14]) was “inactive” in each case. The “diameter of the inhibition zone (DIZ)” value with Salmonella paratyphi [2], with Staphylococcus aureus, in the experiment on Micrococcus luteus [11] and with Salmonella typhi [12] was “inactive” throughout. In addition, the MBC result in the experiment on Salmonella typhi [3] (setting [14]), in the experiment with Micrococcus luteus [7] and in the experiment with Salmonella paratyphi [10] (setting [13]) was “inactive” throughout. Moreover, the inhibition result in experiment [4] and in [9] was “inactive” each time. Besides, the IC50 entry in experiment [5] was “Not Active”.

As for `O=C([O-])Cc1ccccc1Nc1c(Cl)cccc1Cl.[Na+]` [DICLOFENAC SODIUM], the inhibition was 66.4% in experiment [4] and 93.1% in experiment [9]. In addition, in experiment [5], the IC50 came out at 53.7 µg/mL.
